Results taken from ChEMBL document CHEMBL3232924, “Synthesis and biological evaluation of novel bis-aromatic amides as novel PTP1B inhibitors” (Bioorg Med Chem Lett, 2014).
pIC50: −log10 of the molar value. Activity calls are given as the source filed them. The calls are words filed in the database; no cut-off is given here.

Tests used:
[1] = target: T1, Tyrosine-protein phosphatase non-receptor type 2 (Homo sapiens, UniProt P17706); assay: Inhibition of TCPTP (unknown origin) using pNPP as substrate
T1 sequence (P17706 whole entry): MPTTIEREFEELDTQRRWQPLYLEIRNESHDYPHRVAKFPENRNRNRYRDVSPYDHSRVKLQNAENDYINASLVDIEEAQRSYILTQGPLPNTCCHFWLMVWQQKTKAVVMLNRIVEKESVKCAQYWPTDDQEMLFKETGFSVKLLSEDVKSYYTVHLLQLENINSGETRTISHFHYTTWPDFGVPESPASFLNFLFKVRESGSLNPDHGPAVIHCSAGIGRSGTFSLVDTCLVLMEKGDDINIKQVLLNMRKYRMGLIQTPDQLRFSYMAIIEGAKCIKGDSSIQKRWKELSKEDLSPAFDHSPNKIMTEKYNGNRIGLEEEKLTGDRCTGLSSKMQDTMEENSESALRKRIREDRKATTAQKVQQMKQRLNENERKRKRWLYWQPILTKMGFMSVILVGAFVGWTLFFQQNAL

[2] = target: T2, Tyrosine-protein phosphatase non-receptor type 1 (Homo sapiens, UniProt P18031); assay: Inhibition of PTP1B (unknown origin) using pNPP as substrate
T2 sequence (P18031 whole entry): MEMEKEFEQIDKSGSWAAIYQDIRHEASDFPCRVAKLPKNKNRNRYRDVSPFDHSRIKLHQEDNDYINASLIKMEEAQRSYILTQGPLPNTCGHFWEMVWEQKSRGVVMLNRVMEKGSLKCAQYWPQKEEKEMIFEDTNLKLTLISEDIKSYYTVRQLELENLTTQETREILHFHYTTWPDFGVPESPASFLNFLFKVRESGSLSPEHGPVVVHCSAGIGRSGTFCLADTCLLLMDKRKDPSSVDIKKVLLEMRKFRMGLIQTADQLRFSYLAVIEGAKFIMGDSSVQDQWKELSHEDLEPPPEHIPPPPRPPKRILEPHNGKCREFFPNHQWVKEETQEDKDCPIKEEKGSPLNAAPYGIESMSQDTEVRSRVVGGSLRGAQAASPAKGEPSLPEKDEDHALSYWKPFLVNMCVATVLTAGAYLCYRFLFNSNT

[3] = target: T3, Tyrosine-protein phosphatase non-receptor type 1 (Homo sapiens) (UniProt P18031); assay: Inhibition of PTP1B (unknown origin) using pNPP as substrate at 20 ug/ml
T3 sequence (whole entry): T2 sequence (P18031 whole entry)

Homo sapiens = species: Homo sapiens; assay: Selectivity ratio of IC50 for TCPTP (unknown origin) to IC50 for PTP1B (unknown origin)
In short: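 Colorimetric assay with pNPP as substrate, run the same way for PTP1B and TCPTP. IC50 was obtained by regression analysis and reported as mean ± SD of three replications. The selectivity ratio is TCPTP IC50 divided by PTP1B IC50.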

[4] = target: T4, Tyrosine-protein phosphatase non-receptor type 11 (Homo sapiens) (UniProt Q06124); assay: Inhibition of SHP-2 (unknown origin) using 3-o-methylfluorescein phosphate as substrate at 20 ug/ml
T4 sequence (whole entry): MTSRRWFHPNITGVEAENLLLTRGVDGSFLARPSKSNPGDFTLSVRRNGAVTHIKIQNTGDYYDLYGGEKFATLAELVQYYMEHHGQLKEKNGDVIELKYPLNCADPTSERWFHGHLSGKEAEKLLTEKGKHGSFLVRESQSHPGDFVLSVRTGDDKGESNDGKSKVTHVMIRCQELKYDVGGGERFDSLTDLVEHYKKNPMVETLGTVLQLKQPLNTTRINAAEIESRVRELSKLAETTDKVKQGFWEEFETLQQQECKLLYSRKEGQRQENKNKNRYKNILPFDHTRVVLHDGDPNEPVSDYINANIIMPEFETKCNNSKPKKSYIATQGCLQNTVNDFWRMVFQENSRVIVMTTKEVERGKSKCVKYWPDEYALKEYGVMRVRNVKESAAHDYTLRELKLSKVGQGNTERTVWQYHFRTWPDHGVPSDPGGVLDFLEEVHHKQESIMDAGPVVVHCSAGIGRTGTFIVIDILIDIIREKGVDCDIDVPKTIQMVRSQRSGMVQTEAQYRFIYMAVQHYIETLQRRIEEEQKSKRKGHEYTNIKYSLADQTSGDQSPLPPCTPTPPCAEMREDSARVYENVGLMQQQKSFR

[5] = target: Receptor-type tyrosine-protein phosphatase F (Homo sapiens, UniProt P10586); assay: Inhibition of LAR (unknown origin) using 3-o-methylfluorescein phosphate as substrate at 20 ug/ml
[6] = target: T5, Tyrosine-protein phosphatase non-receptor type 6 (Homo sapiens, UniProt P29350); assay: Inhibition of SHP-1 (unknown origin) using 3-o-methylfluorescein phosphate as substrate at 20 ug/ml
[7] = target: T6, Tyrosine-protein phosphatase non-receptor type 2 (Homo sapiens) (UniProt P17706); assay: Inhibition of TCPTP (unknown origin) using pNPP as substrate at 20 ug/ml
T6 sequence (whole entry): T1 sequence (P17706 whole entry)

[8] = target: T5, Tyrosine-protein phosphatase non-receptor type 6; assay: Inhibition of SHP-1 (unknown origin) using 3-o-methylfluorescein phosphate as substrate
In short: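 SHP-1 activity was read with 3-O-methylfluorescein phosphate (OMFP) as substrate. IC50 was derived by regression analysis and given as mean ± SD of three replications.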

[9] = target: T7, Tyrosine-protein phosphatase non-receptor type 11 (Homo sapiens, UniProt Q06124); assay: Inhibition of SHP-2 (unknown origin) using 3-o-methylfluorescein phosphate as substrate
T7 sequence (Q06124 whole entry): T4 sequence (whole entry)
In short: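 Phosphatase activity was measured with 3-O-methylfluorescein phosphate (OMFP) as substrate, in the same assay format used for SHP-1. IC50 was obtained by regression analysis and reported as mean ± SD of three replicates.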

CHO = assay: Inhibition of PTP1B in CHO cells overexpressing human insulin receptor assessed as increase in insulin-stimulated tyrosine phosphorylation of insulin receptor beta at 5 to 20 uM by immunoblot analysis; type: cell-based; details: Cricetulus griseus
In short: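 CHO cells overexpressing human insulin receptor were treated with compound, with DMSO as negative control. Tyrosine-phosphorylated insulin receptor β was detected by immunoblot.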

[10] = target: T3, Tyrosine-protein phosphatase non-receptor type 1 (Homo sapiens); assay: Competitive inhibition of PTP1B (unknown origin) using pNPP as substrate by Lineweaver-Burk plot analysis
In short: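 Kinetic analysis: initial velocities were measured across various pNPP concentrations at several fixed inhibitor concentrations. Inhibition mode was assigned from Lineweaver–Burk double-reciprocal plots.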

[11] = target: T3, Tyrosine-protein phosphatase non-receptor type 1 (Homo sapiens); assay: Fast-binding inhibition of PTP1B (unknown origin) using pNPP as substrate

Chain of Receptor-type tyrosine-protein phosphatase F (P10586 whole entry): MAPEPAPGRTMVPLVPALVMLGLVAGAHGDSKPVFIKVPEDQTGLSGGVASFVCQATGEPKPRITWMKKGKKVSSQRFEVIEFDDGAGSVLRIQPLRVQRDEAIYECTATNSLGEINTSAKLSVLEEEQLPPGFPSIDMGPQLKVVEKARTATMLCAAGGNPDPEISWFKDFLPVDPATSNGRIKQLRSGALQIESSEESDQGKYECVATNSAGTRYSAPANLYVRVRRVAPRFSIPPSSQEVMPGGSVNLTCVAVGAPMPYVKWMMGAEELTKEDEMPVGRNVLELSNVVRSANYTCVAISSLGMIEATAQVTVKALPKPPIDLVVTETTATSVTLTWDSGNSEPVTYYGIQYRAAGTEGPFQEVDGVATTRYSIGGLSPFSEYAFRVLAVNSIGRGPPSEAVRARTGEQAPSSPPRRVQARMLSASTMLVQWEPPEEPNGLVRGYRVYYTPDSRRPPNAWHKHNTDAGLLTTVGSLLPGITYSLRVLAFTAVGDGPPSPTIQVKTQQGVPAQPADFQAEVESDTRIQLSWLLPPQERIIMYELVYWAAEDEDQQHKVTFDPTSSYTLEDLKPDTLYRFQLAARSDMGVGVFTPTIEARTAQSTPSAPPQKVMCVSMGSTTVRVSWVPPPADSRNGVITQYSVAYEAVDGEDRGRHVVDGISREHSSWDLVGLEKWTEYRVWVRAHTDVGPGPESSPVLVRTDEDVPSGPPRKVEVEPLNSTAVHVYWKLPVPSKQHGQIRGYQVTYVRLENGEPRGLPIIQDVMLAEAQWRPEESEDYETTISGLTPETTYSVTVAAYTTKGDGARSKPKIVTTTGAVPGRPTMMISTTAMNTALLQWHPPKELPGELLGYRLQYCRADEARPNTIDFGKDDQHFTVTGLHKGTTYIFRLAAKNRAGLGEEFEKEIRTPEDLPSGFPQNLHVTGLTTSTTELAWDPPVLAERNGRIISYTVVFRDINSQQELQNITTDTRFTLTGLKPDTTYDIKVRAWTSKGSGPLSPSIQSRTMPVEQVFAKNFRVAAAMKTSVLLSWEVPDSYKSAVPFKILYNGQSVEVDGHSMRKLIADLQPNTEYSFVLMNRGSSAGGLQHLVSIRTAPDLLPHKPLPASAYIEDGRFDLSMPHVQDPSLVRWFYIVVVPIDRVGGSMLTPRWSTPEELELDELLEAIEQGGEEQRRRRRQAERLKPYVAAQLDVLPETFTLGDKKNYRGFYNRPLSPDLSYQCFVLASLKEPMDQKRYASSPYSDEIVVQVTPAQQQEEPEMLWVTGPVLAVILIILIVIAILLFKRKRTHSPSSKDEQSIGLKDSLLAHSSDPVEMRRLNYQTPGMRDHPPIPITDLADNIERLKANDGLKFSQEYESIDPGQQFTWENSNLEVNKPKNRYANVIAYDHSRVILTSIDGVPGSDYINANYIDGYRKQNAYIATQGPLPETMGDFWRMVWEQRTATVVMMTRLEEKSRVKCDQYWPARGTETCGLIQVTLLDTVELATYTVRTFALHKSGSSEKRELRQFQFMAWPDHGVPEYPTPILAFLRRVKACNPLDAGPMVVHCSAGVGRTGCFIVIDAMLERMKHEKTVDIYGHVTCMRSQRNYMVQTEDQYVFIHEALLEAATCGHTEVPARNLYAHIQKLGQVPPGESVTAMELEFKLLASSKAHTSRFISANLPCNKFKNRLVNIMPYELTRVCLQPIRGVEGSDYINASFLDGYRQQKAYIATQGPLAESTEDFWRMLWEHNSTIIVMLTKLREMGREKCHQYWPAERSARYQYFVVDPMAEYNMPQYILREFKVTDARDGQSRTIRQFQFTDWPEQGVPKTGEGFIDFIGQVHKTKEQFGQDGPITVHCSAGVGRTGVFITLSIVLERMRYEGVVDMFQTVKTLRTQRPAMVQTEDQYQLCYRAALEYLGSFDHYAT
T5 sequence (P29350 whole entry): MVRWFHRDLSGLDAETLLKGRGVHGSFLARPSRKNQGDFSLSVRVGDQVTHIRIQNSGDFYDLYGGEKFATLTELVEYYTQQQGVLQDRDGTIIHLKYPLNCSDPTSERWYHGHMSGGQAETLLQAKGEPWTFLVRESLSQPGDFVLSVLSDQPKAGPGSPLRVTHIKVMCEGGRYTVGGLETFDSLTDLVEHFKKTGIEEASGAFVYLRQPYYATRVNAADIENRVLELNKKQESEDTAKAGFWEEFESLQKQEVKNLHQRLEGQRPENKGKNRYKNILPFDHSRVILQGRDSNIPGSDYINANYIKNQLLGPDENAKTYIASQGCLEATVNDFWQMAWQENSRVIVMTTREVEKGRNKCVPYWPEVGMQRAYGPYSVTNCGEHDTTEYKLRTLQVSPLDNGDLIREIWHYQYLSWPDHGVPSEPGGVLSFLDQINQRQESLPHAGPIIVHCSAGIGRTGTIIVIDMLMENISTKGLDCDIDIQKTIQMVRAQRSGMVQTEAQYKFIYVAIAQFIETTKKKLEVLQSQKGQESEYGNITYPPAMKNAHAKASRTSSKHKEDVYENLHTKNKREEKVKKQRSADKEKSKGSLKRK

| pIC50 [2] | inhibition [3] [%] | inhibition [5] [%] | Compound | other results |
| --- | --- | --- | --- | --- |
| 4.73 | 62.8 |  | O=C(Nc1ccccc1)c1ccc(-c2ccc(C(=O)Nc3ccccc3)cc2)cc1 |  |
| 4.78 | 90.7 |  | CC(C)CC(=O)Nc1ccc(-c2ccc(NC(=O)CC(C)C)cc2)cc1 |  |
| 5.27 | 83.9 | < 50 | O=C(Nc1ccc(-c2ccc(NC(=O)c3ccccc3)cn2)cc1)c1ccccc1 | pIC50 [1]: 4.58; Ratio IC50 (Homo sapiens): 4.87; inhibition [4]: < 50%; inhibition [6]: < 50% |
|  | 31.5 |  | COC(=O)c1ccc(-c2ccc(N)cc2)cc1 |  |
| 4.96 | 86.4 |  | O=C(Nc1ccc(-c2ccc(NC(=O)c3ccco3)cn2)cc1)c1ccco1 |  |
| 4.99 | 69.4 |  | COC(=O)c1ccc(-c2ccc(NC(=O)c3ccccc3)cc2)cc1 |  |
| 4.72 |  | < 50 | O=C(Nc1ccc(-c2ccc(NC(=O)c3ccco3)cc2)cc1)c1ccco1 | pIC50 [1]: 4.29; pIC50 [8]: 4.41; Ratio IC50 (Homo sapiens): 2.64 |
|  | 43.5 |  | CC(C)(C)OC(=O)N1CCC[C@H]1C(=O)Nc1ccc(-c2ccc(NC(=O)[C@@H]3CCCN3C(=O)OC(C)(C)C)cc2)cc1 |  |
|  | 11.9 |  | COc1ccc(C(=O)Nc2ccc(-c3ccc(NC(=O)c4ccc(OC)cc4)cc3)cc2)cc1 |  |

Second part, the compound before the results:

| Compound | pIC50 [2] | inhibition [3] [%] | inhibition [5] [%] | other results |
| --- | --- | --- | --- | --- |
| O=C(Nc1ccc(-c2ccc(NC(=O)C3CCN(C(=O)c4ccccc4)CC3)cc2)cc1)C1CCN(C(=O)c2ccccc2)CC1 | 5.58 | 94.1 | < 50 | pIC50 [1]: 5.12; Ratio IC50 (Homo sapiens): 2.88; inhibition [4]: < 50%; inhibition [6]: < 50% |
| O=C(Nc1ccc(-c2ccc(NC(=O)c3ccccc3)cc2)cc1)c1ccccc1 | 4.92 | 95.2 |  |  |
| O=C(Nc1ccc(F)cc1)c1ccc(-c2ccc(C(=O)Nc3ccc(F)cc3)cc2)cc1 |  | 7.92 |  |  |
| O=C(Nc1ccc(-c2ccc(NC(=O)[C@@H]3CCCN3)cc2)cc1)[C@@H]1CCCN1 |  | 0.7 |  |  |
| O=C(Nc1ccc(-c2ccc(NC(=O)C3CCCCC3)cn2)cc1)C1CCCCC1 | 5.15 | 82.1 | < 50 | pIC50 [1]: 4.64; Ratio IC50 (Homo sapiens): 3.2; inhibition [4]: < 50%; inhibition [6]: < 50% |
| O=C(Nc1ccc(-c2ccc(NC(=O)c3ccc(F)cc3)cn2)cc1)c1ccc(F)cc1 | 5.22 | 71 | < 50 | inhibition [7]: < 50%; pIC50 [8]: 4.75 |
| SODIUM ORTHOVANAD |  |  |  | pIC50 [8]: 4.75; pIC50 [9]: 4.46 |
| O=C(Nc1ccc(-c2ccc(NC(=O)C3CCN(C(=O)c4ccc(F)cc4)CC3)cc2)cc1)C1CCN(C(=O)c2ccc(F)cc2)CC1 | 5.30 | 95.3 | < 50 | inhibition [7]: < 50%; inhibition [4]: < 50%; inhibition [6]: < 50% |
| CC(C)(C)OC(=O)N1CCC(C(=O)Nc2ccc(-c3ccc(NC(=O)C4CCN(C(=O)OC(C)(C)C)CC4)cc3)cc2)CC1 | 5.02 | 71.1 | < 50 | pIC50 [1]: 4.67; pIC50 [8]: 4.74; Ratio IC50 (Homo sapiens): 2.23; inhibition [4]: < 50% |
| COc1cc(C(=O)Nc2ccc(-c3ccc(NC(=O)c4cc(OC)c(OC)c(OC)c4)cc3)cc2)cc(OC)c1OC |  | 47.4 |  |  |
| O=C(Nc1ccc(-c2ccc(NC(=O)C3CCN(C(=O)C4CCCCC4)CC3)cc2)cc1)C1CCN(C(=O)C2CCCCC2)CC1 | 4.83 | 61 |  |  |
| CC(C)CC(=O)Nc1ccc(-c2ccc(NC(=O)CC(C)C)cn2)cc1 | 4.58 | 58.1 |  |  |
| O=C(Nc1ccc(-c2ccc(NC(=O)c3cccs3)cc2)cc1)c1cccs1 |  | 38.1 |  |  |
| O=C(Nc1ccc(-c2ccc(NC(=O)c3ccc(F)cc3)cc2)cc1)c1ccc(F)cc1 | 4.72 | 98.6 |  |  |
| CC(C)CC(=O)N1CCC(C(=O)Nc2ccc(-c3ccc(NC(=O)C4CCN(C(=O)CC(C)C)CC4)cc3)cc2)CC1 | 4.92 | 70 |  |  |
| O=C(Nc1ccc(-c2ccc(NC(=O)C3CCCCC3)cc2)cc1)C1CCCCC1 | 4.90 | 84.6 |  |  |
| O=C(Nc1ccc(-c2ccc(NC(=O)C3CCNCC3)cc2)cc1)C1CCNCC1 |  | 10.3 |  |  |
| O=C(Nc1ccc(-c2ccc(C(=O)Nc3ccccc3)cc2)cc1)c1ccccc1 | 5.34 | 81.2 | < 50 | inhibition [7]: < 50%; inhibition [4]: < 50%; inhibition [6]: < 50% |
| O=C(Nc1ccc(-c2ccc(NC(=O)C3CCN(C(=O)c4ccco4)CC3)cc2)cc1)C1CCN(C(=O)c2ccco2)CC1 | 5.63 | 94 | < 50 | pIC50 [1]: 4.91; Ratio IC50 (Homo sapiens): 5.29; inhibition (CHO): Active; inhibition [4]: < 50%; inhibition [10]: Active; inhibition [11]: Active; inhibition [6]: < 50% |
